Active and inactive are the calls of the source. No cut-off for these calls is given here.
Experiments:
[1] = molecular target: T1, Kappa-type opioid receptor (Homo sapiens, UniProt P41145); assay: Agonist activity at recombinant human kappa opioid receptor extracted from CHO cell membrane assessed as induction of [35S]GTPgammaS binding incubated for 1 hr by TopCount NXT Microplate Scintillation and Luminescence Counter analysis; format: functional, cell membranes
[2] = Metabolic stability in mouse liver microsome assessed as half life at 1 uM by LC-MS/MS analysis; format: ADME; settings: liver microsomes
Summary of the method: (§1)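 Hepatic microsomes (1 mg/mL) were incubated with 1 μM compound at 37 °C with continuous shaking. Reactions were quenched with acetonitrile at 5-min intervals over 1 h and filtered. Half-life was determined by LC-MS/MS.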

[3] = molecular target: T1, Kappa-type opioid receptor; assay: Agonist activity at recombinant human kappa opioid receptor extracted from CHO cell membrane assessed as induction of [35S]GTPgammaS binding by measuring maximum efficacy at 10 uM incubated for 1 hr by TopCount NXT Microplate Scintillation and Luminescence Counter analysis relative to U69,593; format: functional, cell membranes
[4] = Metabolic stability in human liver microsome assessed as half life at 1 uM by LC-MS/MS analysis; format: ADME, microsomes; settings: for half-life at 1 µM: liver microsomes; summary of the method: as §1
[5] = molecular target: T1, Kappa-type opioid receptor; assay: Agonist activity at human kappa opioid receptor tranfected in U2OS cells co-transfected with arrestin2-EFC assessed as induction of beta arrestin2 recruitment incubated for 90 mins by Synergy HT luminometer; format: functional, cell-based
Summary of the method: (§2)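 PathHunter enzyme-fragment complementation in U2OS cells stably expressing hKOR and βarrestin2, grown in MEM with 10% FBS, geneticin and hygromycin B, run per manufacturer's protocol. Concentration–response curves were fit by three-parameter nonlinear regression, normalized to vehicle and to maximal stimulation by the reference agonist U69,593 on the same plate. 2–4 replicates per experiment; n ≥ 3 independent experiments; 95% CI.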

[6] = molecular target: T1, Kappa-type opioid receptor; assay: Agonist activity at human kappa opioid receptor tranfected in U2OS cells co-transfected with arrestin2-EFC assessed as induction of beta arrestin2 recruitment by measuring maximum efficacy incubated for 90 mins by Synergy HT luminometer relative to […]; format: functional, cell-based
Summary of the method: as §2, with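 “plate.” for “plate. 2–4 replicates per experiment; n ≥ 3 independent experiments; 95% CI.”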

[7] = molecular target: Delta-type opioid receptor (Homo sapiens) (UniProt P41143); assay: Binding affinity to delta opioid receptor (unknown origin) assessed as inhibition of [3H]-D-Ala2,D-Leu5-enkephalin binding at 10 uM by radioligand binding assay relative to control
Sequence of Delta-type opioid receptor (Homo sapiens) (P41143 whole entry): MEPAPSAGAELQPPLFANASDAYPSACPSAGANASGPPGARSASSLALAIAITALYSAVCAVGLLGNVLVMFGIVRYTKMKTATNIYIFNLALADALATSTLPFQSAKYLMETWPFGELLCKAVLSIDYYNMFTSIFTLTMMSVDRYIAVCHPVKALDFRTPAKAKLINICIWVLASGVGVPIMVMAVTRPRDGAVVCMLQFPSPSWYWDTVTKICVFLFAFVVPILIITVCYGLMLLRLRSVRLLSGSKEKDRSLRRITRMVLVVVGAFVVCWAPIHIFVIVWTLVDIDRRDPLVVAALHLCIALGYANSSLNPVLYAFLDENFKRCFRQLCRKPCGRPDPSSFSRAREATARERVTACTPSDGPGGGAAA

[8] = molecular target: T1, Kappa-type opioid receptor; assay: Displacement of [3H]-[…] from kappa opioid receptor (unknown origin) assessed as inhibition constant by radioligand binding assay
[9] = molecular target: Mu-type opioid receptor (Homo sapiens) (UniProt P35372); assay: Binding affinity to Mu opioid receptor (unknown origin) assessed as inhibition of [3H]-D-Ala2,N-MePhe4,Gly-ol-enkephalin binding at 10 uM by radioligand binding assay relative to control
Sequence of Mu-type opioid receptor (Homo sapiens) (P35372 whole entry): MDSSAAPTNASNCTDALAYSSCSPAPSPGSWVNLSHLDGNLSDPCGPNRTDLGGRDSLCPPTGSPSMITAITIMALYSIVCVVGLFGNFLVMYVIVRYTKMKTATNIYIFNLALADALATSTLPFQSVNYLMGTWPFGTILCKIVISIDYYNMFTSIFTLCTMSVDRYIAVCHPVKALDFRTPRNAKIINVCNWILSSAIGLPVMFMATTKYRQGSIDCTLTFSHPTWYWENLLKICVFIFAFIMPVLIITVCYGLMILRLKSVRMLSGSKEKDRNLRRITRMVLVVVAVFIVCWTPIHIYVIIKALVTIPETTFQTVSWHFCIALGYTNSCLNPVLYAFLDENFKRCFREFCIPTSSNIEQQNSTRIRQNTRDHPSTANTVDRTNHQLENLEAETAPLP

[10] = molecular target: T1, Kappa-type opioid receptor; assay: Binding affinity to kappa opioid receptor (unknown origin) assessed as inhibition of [3H]-[…] binding at 10 uM by radioligand binding assay relative to control; settings: filed as agonist

T1 sequence (P41145 whole entry): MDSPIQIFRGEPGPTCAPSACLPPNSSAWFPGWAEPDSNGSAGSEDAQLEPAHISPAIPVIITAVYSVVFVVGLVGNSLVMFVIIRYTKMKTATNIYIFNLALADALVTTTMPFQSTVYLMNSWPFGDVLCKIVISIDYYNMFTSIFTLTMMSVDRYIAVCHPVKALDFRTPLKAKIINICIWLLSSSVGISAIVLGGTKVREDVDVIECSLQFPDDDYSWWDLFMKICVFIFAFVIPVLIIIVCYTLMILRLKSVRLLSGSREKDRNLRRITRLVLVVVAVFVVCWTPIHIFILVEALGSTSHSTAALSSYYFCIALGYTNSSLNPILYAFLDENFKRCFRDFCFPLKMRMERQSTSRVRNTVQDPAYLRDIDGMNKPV

Row | SMILES | EC50 [1] [nM] | half-life at 1 µM [2] [min] | Emax ([3]; filed as agonist) [%] | half-life at 1 µM [4] [min] | EC50 [5] [nM] | further results
1 | Cc1ccc(CCc2nnc(-c3ccc4ccccc4c3)n2Cc2cccs2)cc1C(F)(F)F | 2960 | – | – | – | – | –
2 | Cc1ccc(CCc2nnc(-c3ccccn3)n2Cc2ccncc2)cc1C(F)(F)F | – | – | – | – | – | Activity [1]: inactive
3 | c1ccc(CCc2nnc(-c3ccccn3)n2Cc2cccs2)cc1 | 926 | 1.6 | 76 | 5.5 | – | –
4 | Cc1ccc(CCc2nnc(-c3cccc4ccccc34)n2Cc2cccs2)cc1C(F)(F)F | 429 | – | – | – | – | –
5 | Cc1ccc(CCc2nnc(-c3ccccn3)n2CC2CC2)cc1C(F)(F)F | 213 | – | – | – | 6220 | –
6 | OC(Cc1nnc(-c2ccccn2)n1Cc1cccs1)c1ccccc1 (stereo not drawn) | – | 2.6 | – | 20.7 | – | Emax [3]: 17%
7 | FC(F)(F)c1ccccc1CCc1nnc(-c2ccccn2)n1Cc1cccs1 | 429 | – | – | – | – | –
8 | Cc1ccc(CCc2nnc(-c3ccc4ccccc4n3)n2Cc2cccs2)cc1C(F)(F)F | 872 | – | – | – | – | –
9 | Clc1ccc(CCc2nnc(-c3ccccn3)n2Cc2cccs2)cc1 | 33 | 3.3 | 86 | 3.3 | 2870 | Emax ([6]; filed as agonist): 137%
10 | FC(Cc1ccccc1)c1nnc(-c2ccccn2)n1Cc1ccco1 (stereo not drawn) | – | 1.9 | – | 9.1 | – | –
11 | Cc1ccc(CCc2nnc(-c3ccccn3)n2Cc2cccs2)cc1C(F)(F)F | 11 | 1.5 | – | 1.4 | 594 | inhibition [7]: 30.7%; Ki [8]: 5.8 nM; inhibition [9]: 30.9%; Emax ([6]; filed as agonist): 102%; inhibition [10]: 99.7%
12 | Cc1ccc(CCc2nnc(-c3cccnc3)n2Cc2cccs2)cc1C(F)(F)F | 1880 | – | 85 | – | – | –
13 | Cc1ccc(CCc2nnc(-c3ccncn3)n2Cc2cccs2)cc1C(F)(F)F | 991 | – | – | – | – | –
14 | Brc1cccc(CCc2nnc(-c3ccccn3)n2Cc2cccs2)c1 | 51 | – | 89 | – | 5610 | Emax ([6]; filed as agonist): 118%
15 | OC(Cc1ccccc1)c1nnc(-c2ccccn2)n1Cc1ccco1 (stereo not drawn) | – | 2.5 | – | 17.4 | – | Emax [3]: 20%
16 | O=C(Cc1ccccc1)c1nnc(-c2ccccn2)n1Cc1ccco1 | – | 1.2 | – | 8.1 | – | Emax [3]: 4%
17 | Cc1ccc(CCc2nnc(-c3ccccn3)n2Cc2ccccn2)cc1C(F)(F)F | 175 | – | 84 | – | 8120 | Emax ([6]; filed as agonist): 127%
18 | Clc1ccc(CCc2nnc(-c3ccccn3)n2Cc2cccs2)c(Cl)c1 | 32 | 2.6 | 91 | 2.1 | 5160 | Emax ([6]; filed as agonist): 154%
19 | Cc1ccc(/C=C/c2nnc(-c3nccn3C)n2Cc2nccs2)cc1C(F)(F)F | – | – | 309 | – | 2190 | Emax [6]: 36%
20 | Cc1ccc(/C=C/c2nnc(-c3ccccn3)n2Cc2ccco2)cc1C(F)(F)F | 1170 | 32.2 | 89 | – | – | t1/2 ([4]; microsomes, 1 µM): 18 min
21 | c1ccc(-c2nnc(CCc3ccc4ccccc4c3)n2Cc2cccs2)nc1 | 12 | – | – | – | 896 | –

From ChEMBL document CHEMBL5608183, “Synthesis and evaluation of 3,4,5-trisubstituted triazoles as G protein-biased kappa opioid receptor agonists” (Eur J Med Chem, 2024)
